ASAP1 inh = ASAP1 ArfGAP inhibition; Q9ULH1; ASAP1-stimulated ARF1 GTP hydrolysis, GDP FP detection; inhibition, % at 16.5 µM; 360,000 compounds, 0.19% hits; AID 624377; in the data active means inhibition above about 25%;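 further: 0% = vehicle with enzyme and substrate and 100% = no enzyme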
PLC-gamma1 inh = PLC-gamma1 (human) inhibition, primary screen; P19174; AID 720700; 370,000 compounds, 0.84% hits; purified PLC-gamma1, fluorogenic substrate, fluorescence; inhibition, % at 12.2 µM; in the data active means inhibition above about 9.5%
PLCb3 inh = PLC-beta3 (human) inhibition, primary screen. inhibition, % at 12.2 µM. AID 720704. Purified PLC-beta3, fluorogenic substrate, fluorescence. 370,000 compounds, 0.18% hits;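 further: 0% = median of compound wells on plate and 100% = full blocker control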
ARFGAP1 inhibitor = rat ARFGAP1 inhibition; Q62848; Arfgap1-stimulated ARF1 GTP hydrolysis, GDP FP detection; inhibition, % at 16.5 µM; 360,000 compounds, 0.26% hits;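 active means inhibition above a per-plate limit, mean inhibition of low control wells plus 3 SD, cut at about 25% in these data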;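 further: 0% = DMSO wells with enzyme and 100% = wells lacking Arfgap1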
Target sequence (Q62848 1-136 limits assumed): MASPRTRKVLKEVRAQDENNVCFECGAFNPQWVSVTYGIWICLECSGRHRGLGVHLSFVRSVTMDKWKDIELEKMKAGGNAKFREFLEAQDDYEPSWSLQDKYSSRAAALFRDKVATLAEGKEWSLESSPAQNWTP
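system = rat Arfgap1 catalytic domain, aa 1-136 | technique = FP, GDP Alexa 633 tracer displaced from anti-GDP antibody, 620/688 nm | compound = one concentration, 16.5 µM, DMSO 1.26% | medium = HEPES-based buffer, pH 7.5 | timing = compound-enzyme preincubation 20 min, reaction 120 min, detection 60 min, 25 °C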
sPLA2-III inh = Blocks human group III sPLA2 activity. QFRET BODIPY PC-A2 liposome hydrolysis, fluorescence. inhibition, % at 12.2 µM. 370,000 compounds, 0.56% hits. AID 743126;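 active means inhibition above mean plus 3 SD of compounds lying within the high and low control bounds, cut at about 19% in these data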;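 further: 0% = median of test compound wells and 100% = no enzyme DMSO wells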
Target sequence (Q9NZ20 whole entry, looked up): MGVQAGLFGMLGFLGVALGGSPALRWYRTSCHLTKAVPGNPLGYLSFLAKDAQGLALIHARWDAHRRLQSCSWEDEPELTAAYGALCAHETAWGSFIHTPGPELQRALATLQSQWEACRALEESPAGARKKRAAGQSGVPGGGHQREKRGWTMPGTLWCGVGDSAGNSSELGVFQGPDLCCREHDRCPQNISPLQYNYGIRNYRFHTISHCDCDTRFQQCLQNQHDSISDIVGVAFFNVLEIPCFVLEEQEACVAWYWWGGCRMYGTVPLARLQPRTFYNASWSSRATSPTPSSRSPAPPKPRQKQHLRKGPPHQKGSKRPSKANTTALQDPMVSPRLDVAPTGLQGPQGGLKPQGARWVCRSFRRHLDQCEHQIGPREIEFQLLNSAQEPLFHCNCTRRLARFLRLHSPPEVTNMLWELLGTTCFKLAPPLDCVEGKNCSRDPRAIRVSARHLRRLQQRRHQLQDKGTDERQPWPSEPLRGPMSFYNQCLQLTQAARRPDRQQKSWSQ
PLCg1 ctr = counter-screen for PLC-beta3 inhibitors: inhibitors of human PLC-gamma1. shares compounds with PLC-gamma1 inh. 3,300 compounds, 3.1% hits. AID 743258. purified PLC-gamma1, fluorogenic substrate, fluorescence. inhibition, % at 12.3 µM; in the data active means inhibition above about 9.5%
PLCbeta3 conf = confirmation of human PLC-beta3 inhibitors; purified PLC-beta3, fluorogenic substrate fluorescence; shares compounds with PLC-gamma1 inh; 3,300 compounds, 1% hits; inhibition, % at 12.3 µM
Numbers without * were called inactive. This is a sample that favours compounds with a hit; in the whole collection about 1.9% have one here. Unless noted, no stated cut-off is given here; in the data, active means inhibition above about 11%; inactive means the rest.

Screening O=C(COCc1ccncc1)N1CCN(c2ccc(F)cc2Cl)CC1 returned PLC-gamma1 inh -1, PLCb3 inh 4 and sPLA2-III inh 0.
CC(=O)Oc1ccc(C(=O)Nc2cccc(C(=O)c3ccc(C)c(C)c3)c2)cc1 was read as ASAP1 inh 4, PLC-gamma1 inh 15*, PLCb3 inh 9, ARFGAP1 inhibitor 6, sPLA2-III inh -26, PLCg1 ctr -2 and PLCbeta3 conf -2.
COC(=O)C1CN(Cc2cn(Cc3ccc(F)cc3)nn2)CCS(=O)(=O)N1Cc1ccc(OC)cc1 (stereo not given) was read as PLC-gamma1 inh 1, PLCb3 inh 3 and sPLA2-III inh 2.
Screening CS(=O)(=O)N(Cc1ccc(C(=O)NC2CCCC2)cc1)c1ccccc1 returned ASAP1 inh 4, PLC-gamma1 inh 13*, PLCb3 inh 1, ARFGAP1 inhibitor 8, sPLA2-III inh 7, PLCg1 ctr -6 and PLCbeta3 conf -14.
`O=C(CSc1nc2ccccc2nc1N1CCCCC1)N1CCN(S(=O)(=O)c2cc(Cl)ccc2Cl)CC1` gave PLC-gamma1 inh -3, PLCb3 inh 0 and sPLA2-III inh -1.
Screening CCCCNC(=O)C[C@H]1C[C@@]2(C(=O)OC)C(=C[C@H](C3CCCC3)O[C@@H]2C)N(CCc2ccc(OC)c(OC)c2)C1=O returned PLC-gamma1 inh 1, PLCb3 inh 1 and sPLA2-III inh -2.
Cc1c(NC(=O)C2CCCN2S(=O)(=O)c2ccccc2)c(=O)n(-c2ccccc2)n1C (stereo not given) was read as ASAP1 inh -13, PLC-gamma1 inh 5, PLCb3 inh 13*, ARFGAP1 inhibitor -14, sPLA2-III inh 9, PLCg1 ctr 4 and PLCbeta3 conf -5.
Screening CC(C)C[C@H]1COc2cccc(N3CCSCC3)c2S(=O)(=O)N1C returned PLC-gamma1 inh 0, PLCb3 inh 4 and sPLA2-III inh 8.
For O=C(COc1ccc(Cl)cc1Cl)Nn1c(=S)[nH]c2ncccc2c1=O the results were ASAP1 inh -5, PLC-gamma1 inh -3, PLCb3 inh -1, ARFGAP1 inhibitor -3 and sPLA2-III inh 19.
Screening CCOC(=O)C1(CCOc2ccccc2)CCN(Cc2ccc(OC)c(O)c2)CC1 returned ASAP1 inh -8, PLC-gamma1 inh 10*, PLCb3 inh 9, ARFGAP1 inhibitor -6, sPLA2-III inh -9, PLCg1 ctr -7 and PLCbeta3 conf -2.
For CC12CCC(=O)N1C(C(=O)Nc1cc(S(=O)(=O)N3CCCCCC3)ccc1OCC(F)(F)F)CS2 (stereo not given) the results were ASAP1 inh 5, PLC-gamma1 inh 11*, PLCb3 inh -3, ARFGAP1 inhibitor 14, sPLA2-III inh -11, PLCg1 ctr -2 and PLCbeta3 conf 2.
Screening C=CCn1c(SCC(=O)Nc2ccccc2-c2ccccc2)nnc1-c1ccccc1 returned PLC-gamma1 inh 13*, PLCb3 inh 10, sPLA2-III inh -3, PLCg1 ctr -1 and PLCbeta3 conf 2.
CC(=O)N1CCC(N(C(=O)Nc2ccc(C)c(C)c2)C2CCCC2)CC1 was read as ASAP1 inh 9, PLC-gamma1 inh 4, PLCb3 inh 12*, ARFGAP1 inhibitor -2, sPLA2-III inh 10, PLCg1 ctr -8 and PLCbeta3 conf -13.
For CN1C(=O)C[C@@](C#N)(C(=O)NCC(F)(F)F)[C@H]1c1ccccc1 the results were PLC-gamma1 inh -2, PLCb3 inh 1 and sPLA2-III inh -1.
Screening Nc1nc(-c2c[nH]c3ccccc23)cs1 returned ASAP1 inh 2, PLC-gamma1 inh -16, PLCb3 inh -23, ARFGAP1 inhibitor 5 and sPLA2-III inh 10.
Screening O=C(CN1C(=O)NC2(CCCC2)C1=O)N1CCN(S(=O)(=O)c2ccc(Cl)cc2)CC1 returned ASAP1 inh -6, PLC-gamma1 inh 4, PLCb3 inh 3, ARFGAP1 inhibitor -12 and sPLA2-III inh 0.
Screening O=C(CCC1CCCC1)Nc1ccon1 returned ASAP1 inh 14, PLC-gamma1 inh 12*, PLCb3 inh 4, ARFGAP1 inhibitor 2, sPLA2-III inh 4, PLCg1 ctr -3 and PLCbeta3 conf 3.
Screening O=C1N(CCCO)CCC12CCCCC2 returned PLC-gamma1 inh 0, PLCb3 inh 0 and sPLA2-III inh 9.
O=C(O)/C=C/C(=O)NCc1ccccc1 was read as ASAP1 inh -2, PLC-gamma1 inh 10*, PLCb3 inh 6, ARFGAP1 inhibitor 5, sPLA2-III inh 5, PLCg1 ctr -6 and PLCbeta3 conf -3.
O=C(Nc1cccnc1)C12CC3CC(CC(C3)C1)C2 was read as ASAP1 inh 5, PLC-gamma1 inh 2, PLCb3 inh 11*, ARFGAP1 inhibitor 9, sPLA2-III inh 3, PLCg1 ctr -9 and PLCbeta3 conf -3.
O=c1cc(SCc2ccccc2)nc[nH]1 was read as ASAP1 inh -12, PLC-gamma1 inh 12*, PLCb3 inh -3, ARFGAP1 inhibitor -2, sPLA2-III inh 5, PLCg1 ctr -8 and PLCbeta3 conf -7.
CCC(c1nnnn1-c1ccc2c(c1)OCCO2)N1CCN(CC)CC1 (stereo not given) was read as ASAP1 inh -5, PLC-gamma1 inh 10*, PLCb3 inh 7, ARFGAP1 inhibitor 7, sPLA2-III inh 8, PLCg1 ctr -7 and PLCbeta3 conf -54.
`CCOC(=O)[C@]12CCCC=C1N(CCc1ccc(OC)c(OC)c1)C(=O)[C@H](CC(=O)N1CCCC1)C2` gave ASAP1 inh -1, PLC-gamma1 inh 12*, PLCb3 inh 5, ARFGAP1 inhibitor -10, sPLA2-III inh 3, PLCg1 ctr 0 and PLCbeta3 conf -6.
Screening COc1cc(/C=N/NC(=O)c2cc[n+]([O-])cc2)ccc1O returned ASAP1 inh 12, PLC-gamma1 inh 17*, PLCb3 inh 10, ARFGAP1 inhibitor -7, sPLA2-III inh 14, PLCg1 ctr 3 and PLCbeta3 conf 2.
`CC(CCN1CCC(C(O)(c2ccccc2)c2ccccc2)CC1)Oc1ccccc1C#N` (stereo not given) gave PLC-gamma1 inh 3, PLCb3 inh 4 and sPLA2-III inh -15.
Screening COc1ccc(S(=O)(=O)N2CCCCCC2)cc1C(=O)N(C)CC(=O)Nc1c(Cl)cccc1Cl returned ASAP1 inh 10, PLC-gamma1 inh 9.7*, PLCb3 inh 2, ARFGAP1 inhibitor -3, sPLA2-III inh 0, PLCg1 ctr -2 and PLCbeta3 conf 3.
Screening O=[N+]([O-])c1ccc(CSc2nnc(-c3cccc(Cl)c3)n2Cc2ccco2)cc1 returned PLC-gamma1 inh 3, PLCb3 inh 2 and sPLA2-III inh -9.
